Experiments:
[1] = Inhibition of recombinant human His-tagged KGA S384A mutant expressed in Escherichia coli BL21(DE3)pLysS using glutamine substrate preincubated for 10 mins followed by substrate addition measured after 60 mins
[2] = test system: MDA-MB-231; test: Growth inhibition of human MDA-MB-231 cells after 72 hrs by MTS assay; type: functional, cell-based; settings: MDA-MB-231, 72 h
Method in brief: (§1)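 Growth inhibition by MTS viability read-out. Cells seeded in 96-well plates at 4000/well (AsPC-1) or 8500/well (MDA-MB-231). Mean ± SD from at least three independent experiments, each in duplicate.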

[3] = test system: ASPC1; test: Anticlonogenic activity against human Aspc-1 cells at 10 uM after 21 days by crystal violet staining based assay relative to control; type: functional; settings: ASPC1, 504 h
Method in brief: (§2)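 Anchorage-dependent colony formation: AsPC-1 cells seeded at 1000 cells/well in six-well plates and treated with compound. Colony formation is expressed as percent of vehicle treatment. Mean ± SD from at least three independent experiments, each in duplicate.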

[4] = species on record: Homo sapiens; test: Selectivity ratio of IC50 for recombinant human His-tagged KGA R387L mutant expressed in Escherichia coli BL21(DE3)pLysS to IC50 for human His-tagged KGA (L123 to L669 residues) expressed in Escherichia coli BL21(DE3)pLysS
[5] = biological target: T1, Glutaminase kidney isoform, mitochondrial (Homo sapiens, UniProt O94925); test: Inhibition of recombinant human His-tagged KGA (L123 to L669 residues) expressed in Escherichia coli BL21(DE3)pLysS using glutamine substrate preincubated for 10 mins followed by substrate addition measured after 60 mins by glutamate dehydrogenase coupled enzyme assay
T1 sequence (O94925 whole entry): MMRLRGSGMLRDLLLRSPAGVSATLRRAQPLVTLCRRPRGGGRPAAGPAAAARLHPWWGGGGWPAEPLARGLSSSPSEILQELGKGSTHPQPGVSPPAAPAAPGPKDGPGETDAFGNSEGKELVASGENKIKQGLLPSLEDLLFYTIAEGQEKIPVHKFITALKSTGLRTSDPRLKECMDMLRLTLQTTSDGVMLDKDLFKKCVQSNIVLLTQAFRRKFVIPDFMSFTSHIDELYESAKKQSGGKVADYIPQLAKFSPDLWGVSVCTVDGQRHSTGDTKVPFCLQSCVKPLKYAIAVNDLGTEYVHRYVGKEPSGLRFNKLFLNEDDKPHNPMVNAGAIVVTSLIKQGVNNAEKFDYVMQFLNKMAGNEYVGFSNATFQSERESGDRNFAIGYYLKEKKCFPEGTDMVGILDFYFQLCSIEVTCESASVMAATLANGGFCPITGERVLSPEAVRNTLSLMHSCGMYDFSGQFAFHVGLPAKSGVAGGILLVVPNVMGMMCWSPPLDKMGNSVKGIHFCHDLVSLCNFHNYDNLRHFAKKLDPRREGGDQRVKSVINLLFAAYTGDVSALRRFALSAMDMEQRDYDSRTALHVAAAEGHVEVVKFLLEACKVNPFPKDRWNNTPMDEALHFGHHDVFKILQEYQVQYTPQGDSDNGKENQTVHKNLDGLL

[6] = species on record: Homo sapiens; test: Selectivity ratio of IC50 for recombinant human His-tagged KGA R387A mutant expressed in Escherichia coli BL21(DE3)pLysS to IC50 for human His-tagged KGA (L123 to L669 residues) expressed in Escherichia coli BL21(DE3)pLysS
[7] = species on record: Homo sapiens; test: Selectivity index, ratio of IC50 for recombinant human His-tagged GAB (P56-V602 residues) expressed in Escherichia coli C41(DE3)pLysS to IC50 for recombinant human His-tagged KGA (L123 to L669 residues) expressed in Escherichia coli BL21(DE3)pLysS
[8] = test system: ASPC1; test: Growth inhibition of human Aspc-1 cells after 72 hrs by MTS assay; type: functional, cell-based; settings: ASPC1, 72 h; method in brief: as §1
[9] = biological target: T2, Glutaminase liver isoform, mitochondrial (Homo sapiens, UniProt Q9UI32); test: Inhibition of recombinant human His-tagged GAB (P56 to V602 residues) expressed in Escherichia coli C41(DE3)pLysS using glutamine as substrate preincubated for 10 mins followed by substrate addition measured after 60 mins by glutamate dehydrogenase coupled enzyme assay
T2 sequence (Q9UI32 whole entry): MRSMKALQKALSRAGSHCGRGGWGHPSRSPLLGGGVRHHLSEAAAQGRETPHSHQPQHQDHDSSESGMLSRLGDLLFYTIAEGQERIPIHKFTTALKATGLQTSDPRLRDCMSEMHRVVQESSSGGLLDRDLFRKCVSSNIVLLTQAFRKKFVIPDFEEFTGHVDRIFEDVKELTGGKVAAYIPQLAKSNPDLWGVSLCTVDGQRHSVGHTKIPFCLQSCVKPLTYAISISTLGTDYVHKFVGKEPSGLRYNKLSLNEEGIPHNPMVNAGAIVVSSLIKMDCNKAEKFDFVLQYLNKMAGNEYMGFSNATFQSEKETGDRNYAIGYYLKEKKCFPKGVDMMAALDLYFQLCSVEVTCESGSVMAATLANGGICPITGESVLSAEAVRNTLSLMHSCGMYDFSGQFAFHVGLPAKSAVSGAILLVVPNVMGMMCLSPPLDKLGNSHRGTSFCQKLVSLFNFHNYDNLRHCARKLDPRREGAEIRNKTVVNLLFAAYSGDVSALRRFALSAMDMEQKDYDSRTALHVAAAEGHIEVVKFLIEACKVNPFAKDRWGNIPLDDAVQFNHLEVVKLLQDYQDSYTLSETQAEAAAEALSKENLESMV

[10] = biological target: T1, Glutaminase kidney isoform, mitochondrial; test: Inhibition of recombinant human MCF7 cells derived His-tagged GAC (L123 to S598 residues) expressed in Escherichia coli C41(DE3)pLysS using glutamine as substrate preincubated for 10 mins followed by substrate addition measured after 60 mins by glutamate dehydrogenase coupled enzyme assay
Method in brief: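 Human GAC cloned from MCF7 cDNA into pET28a(+) as a His-tagged construct. Expressed in E. coli C41(DE3)pLysS in Terrific Broth with kanamycin, induced with 1 mM IPTG for 6 h at 25 °C. Purified on Ni2+ resin with 500 mM imidazole elution and exchanged into 50 mM NaH2PO4, 50 mM Tris-HCl pH 8.0, 2 mM DTT, 50% glycerol. Activity measured by two-step glutaminase assay.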

[11] = Inhibition of recombinant human His-tagged KGA R387A mutant expressed in Escherichia coli BL21(DE3)pLysS using glutamine substrate preincubated for 10 mins followed by substrate addition measured after 60 mins
[12] = test system: ASPC1; test: Anticlonogenic activity against human Aspc-1 cells at 2 uM after 21 days by crystal violet staining based assay relative to control; type: functional; settings: ASPC1, 504 h; method in brief: as §2

| SMILES | IC50 [1] [nM] | IC50 [2] [nM] | inhibition at 10 µM [3] [%] | Ratio IC50 [4] | IC50 [5] [nM] | Ratio IC50 [6] | Ratio IC50 [7] | IC50 [8] [nM] | IC50 [9] [nM] | IC50 [10] [nM] | IC50 [11] [nM] | inhibition at 2 µM [12] [%] |
| --- | --- | --- | --- | --- | --- | --- | --- | --- | --- | --- | --- | --- |
| Cc1cc(/C=C2\SC(=O)NC2=O)c(C)n1-c1ccc(-c2ccc(/C=C3\SC(=O)NC3=O)cc2)cc1 | 361 | 42000 | 59 | 12.5 | 102 | > 490 | 12 | 34500 | 1190 | 381 | > 50000 | 13 |
| Cc1cc(/C=C2\SC(=O)NC2=O)c(C)n1-c1ccc(-c2ccc(/C=C3\SC(=O)NC3=O)c(Cl)c2)cc1 | 87 | > 50000 | 51 | 13.5 | 57 | 191 | 74 | > 50000 | 4190 | 255 | 10900 | 18 |
| O=C1NC(=O)/C(=C/c2ccc(-c3ccc(-n4c(-c5cccs5)cc(/C=C5\SC(=O)NC5=O)c4-c4cccs4)cc3)cc2)S1 |  | 28700 | 87 |  | 50 |  | 2 | 14800 | 102 | 49 |  | 64 |

From ChEMBL document CHEMBL4011632, “Design, Synthesis, and Evaluation of Thiazolidine-2,4-dione Derivatives as a Novel Class of Glutaminase Inhibitors” (J Med Chem, 2017)
